# Laboratory results: ChEMBL document CHEMBL3286143, “Minimizing the Contribution of Enterohepatic Recirculation to Clearance in Rat for the NCINI Class of Inhibitors of HIV” (ACS Med Chem Lett, 2014)
# Molecular target: Cytochrome P450 2D6 (Homo sapiens, UniProt P10635)
# Assay: Inhibition of CYP2D6 (unknown origin)
# Type: ADME
# Conditions: not given
# Sequence of Cytochrome P450 2D6 (P10635 whole entry): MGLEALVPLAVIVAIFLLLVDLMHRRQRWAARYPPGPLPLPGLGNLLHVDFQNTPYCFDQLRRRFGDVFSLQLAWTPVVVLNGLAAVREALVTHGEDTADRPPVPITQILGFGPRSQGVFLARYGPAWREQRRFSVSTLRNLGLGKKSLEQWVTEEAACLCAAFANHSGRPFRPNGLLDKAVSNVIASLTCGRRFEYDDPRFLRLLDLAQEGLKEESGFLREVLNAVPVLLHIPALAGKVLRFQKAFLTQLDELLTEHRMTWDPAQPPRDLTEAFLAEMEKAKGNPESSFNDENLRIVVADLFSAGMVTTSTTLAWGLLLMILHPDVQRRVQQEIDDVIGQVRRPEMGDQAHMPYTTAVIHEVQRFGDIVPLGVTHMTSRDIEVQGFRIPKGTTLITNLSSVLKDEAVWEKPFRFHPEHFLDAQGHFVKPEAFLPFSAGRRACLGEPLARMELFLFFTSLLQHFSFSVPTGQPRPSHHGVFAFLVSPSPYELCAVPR
row,Structure (SMILES),IC50
1,Cc1noc(C)c1-c1ccc(-c2nc(C)c([C@H](OC(C)(C)C)C(=O)O)c(-c3ccc(Cl)cc3)c2C)cc1,> 30000 nM
2,Cc1nc2ccccc2c(-c2ccc3c4c(ccnc24)CCO3)c1[C@H](OC(C)(C)C)C(=O)O [BI-224436],> 30000 nM

# Tested on: Human immunodeficiency virus 1
# Assay: Antiviral activity against HIV1 NL4.3 harboring integrase A124/T125 mutant relative to control in presence of 50% human serum
# Type: functional
# Conditions: not given
# In short: (§1)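 Serum shift for the same NL4.3 IN-variant viruses, from EC50 values measured with and without 50% human serum.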
row,Structure (SMILES),fold change (FC)
1,Cc1noc(C)c1-c1ccc(-c2nc(C)c([C@H](OC(C)(C)C)C(=O)O)c(-c3ccc(Cl)cc3)c2C)cc1,9.9
2,Cc1nc2ccccc2c(-c2ccc3c4c(ccnc24)CCO3)c1[C@H](OC(C)(C)C)C(=O)O [BI-224436],2.1

# Tested on: Human immunodeficiency virus 1
# Assay: Antiviral activity against HIV1 NL4.3 harboring integrase T124/T125 mutant
# Type: functional, organism-based
# Conditions: Human immunodeficiency virus 1, NL4.3
# In short: (§2)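 Cell-based antiviral assay giving EC50 (nM) against wild-type NL4.3 (IN T124/T125) or recombinant NL4.3 engineered to carry the naturally polymorphic integrase residues at positions 124 and 125.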
row,Structure (SMILES),EC50
1,Cc1ccc(-c2nc(C)c([C@H](OC(C)(C)C)C(=O)O)c(-c3ccc4c(c3)CCCO4)c2C)cc1,18 nM
2,Cc1nc2c(c(-c3ccc4c(c3)CCCO4)c1[C@H](OC(C)(C)C)C(=O)O)CCCc1ccccc1-2,560 nM
3,Cc1noc(C)c1-c1ccc(-c2nc(C)c([C@H](OC(C)(C)C)C(=O)O)c(-c3ccc(Cl)cc3)c2C)cc1,7.7 nM

# Tested on: not listed separately
# Assay: Half life in rat
# Type: ADME, organism-based
# Conditions: in vivo
row,Structure (SMILES),half-life
1,Cc1noc(C)c1-c1ccc(-c2nc(C)c([C@H](OC(C)(C)C)C(=O)O)c(-c3ccc(Cl)cc3)c2C)cc1,8.9 h

# Tested on: not listed separately
# Assay: Half life in rat liver microsomes
# Type: ADME
# Conditions: not given
row,Structure (SMILES),half-life
1,Cc1noc(C)c1-c1ccc(-c2nc(C)c([C@H](OC(C)(C)C)C(=O)O)c(-c3ccc(Cl)cc3)c2C)cc1,2.67 h
2,Cc1nc2ccccc2c(-c2ccc3c4c(ccnc24)CCO3)c1[C@H](OC(C)(C)C)C(=O)O [BI-224436],> 5 h

# Tested on: Human immunodeficiency virus 1
# Assay: Antiviral activity against HIV1 NL4.3 harboring integrase N124/T125 mutant relative to control in presence of 50% human serum
# Type: functional
# Conditions: not given
# In short: as §1
row,Structure (SMILES),fold change (FC)
1,Cc1noc(C)c1-c1ccc(-c2nc(C)c([C@H](OC(C)(C)C)C(=O)O)c(-c3ccc(Cl)cc3)c2C)cc1,9.9
2,Cc1nc2ccccc2c(-c2ccc3c4c(ccnc24)CCO3)c1[C@H](OC(C)(C)C)C(=O)O [BI-224436],2.1

# Molecular target: T1, Human immunodeficiency virus type 1 integrase (Human immunodeficiency virus 1, UniProt Q7ZJM1)
# Assay: Apparent binding affinity to Trx-His-tagged HIV integrase
# Conditions: read-out: Kd(app)
# In short: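 Apparent dissociation constant from the same displacement assay, run instead with a thioredoxin-tagged His6 integrase construct.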
# T1 sequence (Q7ZJM1 whole entry): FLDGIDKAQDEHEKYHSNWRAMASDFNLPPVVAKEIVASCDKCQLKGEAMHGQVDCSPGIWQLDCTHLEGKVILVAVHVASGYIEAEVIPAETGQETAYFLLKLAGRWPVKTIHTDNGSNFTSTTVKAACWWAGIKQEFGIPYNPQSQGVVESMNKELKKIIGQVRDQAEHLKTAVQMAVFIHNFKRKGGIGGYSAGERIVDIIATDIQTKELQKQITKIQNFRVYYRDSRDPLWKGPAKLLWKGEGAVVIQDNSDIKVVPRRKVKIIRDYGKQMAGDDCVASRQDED
row,Structure (SMILES),Kd
1,Cc1ccc(-c2nc(C)c([C@H](OC(C)(C)C)C(=O)O)c(-c3ccc4c(c3)CCCO4)c2C)cc1,31 nM
2,Cc1noc(C)c1-c1ccc(-c2nc(C)c([C@H](OC(C)(C)C)C(=O)O)c(-c3ccc(Cl)cc3)c2C)cc1,50 nM

# Molecular target: T1, Human immunodeficiency virus type 1 integrase
# Assay: Apparent binding affinity to His-tagged HIV integrase
# Conditions: read-out: Kd(app)
row,Structure (SMILES),Kd
1,Cc1nc2c(c(-c3ccc4c(c3)CCCO4)c1[C@H](OC(C)(C)C)C(=O)O)CCCc1ccccc1-2,1100 nM

# Tested on: not listed separately
# Assay: Lipophilicity, log D of the compound at pH 7.4
# Type: physicochemical
# Conditions: buffer
row,Structure (SMILES),logD
1,Cc1noc(C)c1-c1ccc(-c2nc(C)c([C@H](OC(C)(C)C)C(=O)O)c(-c3ccc(Cl)cc3)c2C)cc1,3.1

# Tested on: Human immunodeficiency virus 1
# Assay: Antiviral activity against HIV1 NL4.3 harboring integrase N124/T125 mutant
# Type: functional, organism-based
# Conditions: Human immunodeficiency virus 1, NL4.3
# In short: as §2
row,Structure (SMILES),EC50
1,Cc1ccc(-c2nc(C)c([C@H](OC(C)(C)C)C(=O)O)c(-c3ccc4c(c3)CCCO4)c2C)cc1,1400 nM
2,Cc1noc(C)c1-c1ccc(-c2nc(C)c([C@H](OC(C)(C)C)C(=O)O)c(-c3ccc(Cl)cc3)c2C)cc1,810 nM

# Species: Rattus norvegicus
# Assay: Clearance in rat
# Type: ADME, organism-based
# Conditions: in vivo
row,Structure (SMILES),CL
1,Cc1noc(C)c1-c1ccc(-c2nc(C)c([C@H](OC(C)(C)C)C(=O)O)c(-c3ccc(Cl)cc3)c2C)cc1,0.6%
2,Cc1nc2ccccc2c(-c2ccc3c4c(ccnc24)CCO3)c1[C@H](OC(C)(C)C)C(=O)O [BI-224436],0.7%

# Tested on: Human immunodeficiency virus 1
# Assay: Antiviral activity against HIV1 NL4.3 harboring integrase T124/T125 mutant relative to control in presence of 50% human serum
# Type: functional
# Conditions: not given
# In short: as §1
row,Structure (SMILES),fold change (FC)
1,Cc1noc(C)c1-c1ccc(-c2nc(C)c([C@H](OC(C)(C)C)C(=O)O)c(-c3ccc(Cl)cc3)c2C)cc1,9.9
2,Cc1nc2ccccc2c(-c2ccc3c4c(ccnc24)CCO3)c1[C@H](OC(C)(C)C)C(=O)O [BI-224436],2.1

# Tested on: not listed separately
# Assay: Drug excretion in bile duct cannulated rat bile after 3 hrs
# Type: ADME
# Conditions: read-out: Drug excretion
# In short: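 Rats with cannulated bile ducts were dosed, and the fraction of compound excreted into bile was measured at the 3 h time point.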
row,Structure (SMILES),dose excreted at 3 h
1,Cc1noc(C)c1-c1ccc(-c2nc(C)c([C@H](OC(C)(C)C)C(=O)O)c(-c3ccc(Cl)cc3)c2C)cc1,22%
2,Cc1nc2ccccc2c(-c2ccc3c4c(ccnc24)CCO3)c1[C@H](OC(C)(C)C)C(=O)O [BI-224436],60%

# Tested on: not listed separately
# Assay: Solubility of the compound at pH 6.8
# Type: physicochemical
# Conditions: buffer
row,Structure (SMILES),solubility
1,Cc1noc(C)c1-c1ccc(-c2nc(C)c([C@H](OC(C)(C)C)C(=O)O)c(-c3ccc(Cl)cc3)c2C)cc1,250 µg/mL
2,Cc1nc2ccccc2c(-c2ccc3c4c(ccnc24)CCO3)c1[C@H](OC(C)(C)C)C(=O)O [BI-224436],> 850 µg/mL

# Molecular target: Cytochrome P450 3A4 (Homo sapiens, UniProt P08684)
# Assay: Inhibition of CYP3A4 (unknown origin)
# Type: ADME
# Conditions: not given
# Sequence of Cytochrome P450 3A4 (P08684 whole entry): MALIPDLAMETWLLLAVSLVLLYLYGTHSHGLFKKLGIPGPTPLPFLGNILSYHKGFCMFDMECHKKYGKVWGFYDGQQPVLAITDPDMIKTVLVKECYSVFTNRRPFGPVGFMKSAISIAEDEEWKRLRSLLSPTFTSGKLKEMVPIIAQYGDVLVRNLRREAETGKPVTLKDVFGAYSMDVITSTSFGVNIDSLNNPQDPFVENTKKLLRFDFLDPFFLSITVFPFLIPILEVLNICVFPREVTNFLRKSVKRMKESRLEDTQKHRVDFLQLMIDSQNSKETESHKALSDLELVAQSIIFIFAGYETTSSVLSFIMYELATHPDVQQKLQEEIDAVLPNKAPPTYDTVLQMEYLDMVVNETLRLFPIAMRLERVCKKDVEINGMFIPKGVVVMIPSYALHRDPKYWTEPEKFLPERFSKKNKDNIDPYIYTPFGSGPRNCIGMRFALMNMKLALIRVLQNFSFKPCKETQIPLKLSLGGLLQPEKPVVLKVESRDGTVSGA
row,Structure (SMILES),IC50
1,Cc1noc(C)c1-c1ccc(-c2nc(C)c([C@H](OC(C)(C)C)C(=O)O)c(-c3ccc(Cl)cc3)c2C)cc1,17000 nM

# Tested on: not listed separately
# Assay: Apparent permeability in human Caco2 cells
# Type: ADME, cell-based
# Conditions: Caco-2
row,Structure (SMILES),Papp
1,Cc1noc(C)c1-c1ccc(-c2nc(C)c([C@H](OC(C)(C)C)C(=O)O)c(-c3ccc(Cl)cc3)c2C)cc1,17 ×10⁻⁶ cm/s

# Tested on: Human immunodeficiency virus 1
# Assay: Antiviral activity against HIV-1 NL4.3-HxB2 virus harboring integrase T124/T125 mutant
# Type: functional, organism-based
# Conditions: Human immunodeficiency virus 1, NL4.3-HxB2; pooled result: one value given for 4 cell lines, strains, targets or settings
row,Structure (SMILES),EC50
1,Cc1noc(C)c1-c1ccc(-c2nc(C)c([C@H](OC(C)(C)C)C(=O)O)c(-c3ccc(Cl)cc3)c2C)cc1,6.5 nM
2,Cc1nc2ccccc2c(-c2ccc3c4c(ccnc24)CCO3)c1[C@H](OC(C)(C)C)C(=O)O [BI-224436],11 nM

# Tested on: Human immunodeficiency virus 1
# Assay: Antiviral activity against HIV1 NL4.3 harboring integrase A124/A125 mutant relative to control in presence of 50% human serum
# Type: functional
# Conditions: not given
# In short: as §1
row,Structure (SMILES),fold change (FC)
1,Cc1noc(C)c1-c1ccc(-c2nc(C)c([C@H](OC(C)(C)C)C(=O)O)c(-c3ccc(Cl)cc3)c2C)cc1,9.9
2,Cc1nc2ccccc2c(-c2ccc3c4c(ccnc24)CCO3)c1[C@H](OC(C)(C)C)C(=O)O [BI-224436],2.1

# Tested on: Human immunodeficiency virus 1
# Assay: Antiviral activity against HIV-1 NL4.3-HxB2 virus harboring integrase T124/T125 mutant relative to control in presence of 50% human serum
# Type: functional
# Conditions: not given
row,Structure (SMILES),fold change (FC)
1,Cc1noc(C)c1-c1ccc(-c2nc(C)c([C@H](OC(C)(C)C)C(=O)O)c(-c3ccc(Cl)cc3)c2C)cc1,9.9
2,Cc1nc2ccccc2c(-c2ccc3c4c(ccnc24)CCO3)c1[C@H](OC(C)(C)C)C(=O)O [BI-224436],2.1

# Tested on: not listed separately
# Assay: Half life in human liver microsomes
# Type: ADME
# Conditions: not given
row,Structure (SMILES),half-life
1,Cc1ccc(-c2nc(C)c([C@H](OC(C)(C)C)C(=O)O)c(-c3ccc4c(c3)CCCO4)c2C)cc1,0.717 h
2,Cc1noc(C)c1-c1ccc(-c2nc(C)c([C@H](OC(C)(C)C)C(=O)O)c(-c3ccc(Cl)cc3)c2C)cc1,3.83 h

# Tested on: not listed separately
# Assay: Half life in bile duct cannulated rat
# Type: ADME, organism-based
# Conditions: in vivo
row,Structure (SMILES),half-life
1,Cc1noc(C)c1-c1ccc(-c2nc(C)c([C@H](OC(C)(C)C)C(=O)O)c(-c3ccc(Cl)cc3)c2C)cc1,5.4 h
2,Cc1nc2ccccc2c(-c2ccc3c4c(ccnc24)CCO3)c1[C@H](OC(C)(C)C)C(=O)O [BI-224436],1.6 h

# Tested on: Human immunodeficiency virus 1
# Assay: Antiviral activity against HIV1 NL4.3 harboring integrase N124/A125 mutant relative to control in presence of 50% human serum
# Type: functional
# Conditions: not given
# In short: as §1
row,Structure (SMILES),fold change (FC)
1,Cc1noc(C)c1-c1ccc(-c2nc(C)c([C@H](OC(C)(C)C)C(=O)O)c(-c3ccc(Cl)cc3)c2C)cc1,9.9
2,Cc1nc2ccccc2c(-c2ccc3c4c(ccnc24)CCO3)c1[C@H](OC(C)(C)C)C(=O)O [BI-224436],2.1
